The nature of series [1]: Non-compartmental pharmacokinetics. Format: in vivo, human. In a few lines:
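Patients took oral drug twice daily, continuously, at 50–500 mg BID. Plasma parent drug and active metabolite M8 were measured by a validated assay. Parameters were derived non-compartmentally on day 1 and reported as geometric mean (SD). Accumulation indices for Cmax and AUC0–8 were compared with theoretical values from D1 half-lives. Dose proportionality was tested on day-1 Cmax and AUC0-inf (95% CI of coefficient including 1).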

For series [2] the following is noted: phase 3 maintenance trials ref 25-27; cited from earlier work.
A further series deals with sporadic ovarian cancer. The settings on record: sporadic ovarian cancer ref 43; cited from earlier work.
[3] abbreviates: metabolite M8, geometric mean (SD).

As for `CC1(c2nc3c(C(N)=O)cccc3[nH]2)CCC(=O)N1` (stereo not drawn) [M8], in series [1] (day 1), the “M8/ABT-888 metabolic ratio, AUC0-inf” value is reported as 0.21 (1.9) and the “M8/ABT-888 metabolic ratio, Cmax” value is 0.11 (1.8). Also, the theoretical accumulation index in series [1] (metabolite M8, from D1 half-lives, geometric mean (SD)) is 1.51 (1.25). Moreover, in series [1] (setting [3]), the “accumulation index for AUC0–8” value is listed as 1.59 (1.41) and the “accumulation index for Cmax” value was 1.51 (1.34).
In the case of `NC(=O)c1cccc2cn(-c3ccc([C@@H]4CCCNC4)cc3)nc12` [niraparib], in series [2], the “grade 3 or 4 anemia” value was 25%.
On to `O=C(c1cc(Cc2n[nH]c(=O)c3ccccc23)ccc1F)N1CCN(C(=O)C2CC2)CC1` [olaparib], for which the “grade 3 or 4 anemia” value in series [2] is reported as 19%. The “patients with objective responses” value with sporadic ovarian cancer is listed as 24%.
For `CNCc1ccc(-c2[nH]c3cc(F)cc4c3c2CCNC4=O)cc1` [rucaparib], the “grade 3 or 4 anemia” value in series [2] is recorded as 19%.

Source of the values: article PMC9116722 (Cancer chemotherapy and pharmacology, 2022).
